High-throughput results from PubChem.
Sampled rows, rich in hits. Any-hit rate of the full collection: about 3.9%.
M1 ag = agonists of human M1 muscarinic receptor; AID 588814; CHO-K1 hM1, Fluo-8 calcium fluorescence, agonist mode; 0% DMSO, 100% acetylcholine EC100; activation, % at 3 µM; 360,000 tested, 0.33% active;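 active = activation above the run's mean compound activation plus 3 SD, cut at about 16% in these data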;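 note: peak over basal fluorescence ratio within a 140 s kinetic read after compound addition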
TAAR1 antagonist = antagonists of human TAAR1; CHO RD-HGA16 TAAR1, Fluo-8 calcium fluorescence, antagonist; inhibition, % at 3 µM; Q96RJ0; 360,000 tested, 1.5% active;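 active = inhibition above a per-plate cutoff, the mean inhibition of test compounds on that plate plus 3 SD, cut at about 49% in these data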;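 note: 0% = DMSO plus EC80 beta-PEA response and 100% = DMSO alone without agonist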
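Test system: hTAAR1-expressing CHO RD-HGA16 cells, Gα16-coupled; Probe or stimulus: EC80 β-phenethylamine stimulus; Compound dosing: single nominal final test compound concentration of 3 µM; Timing: 140 s kinetic read after compound, 140 s after agonist; Signal: Fluo-8 calcium-sensitive fluorescence; Measure: % inhibition of agonist calcium response; Controls: DMSO and EC80 PEA controls.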
M1 antag = human CHRM1 antagonism. inhibition, % at 3 µM. CHO-K1 hM1, Fluo-8 calcium fluorescence, ACh EC80 antagonist. 360,000 tested, 1.3% active. AID 588852. P11229;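 active = percent inhibition above its own plate's cutoff, namely the mean of that plate's compound wells plus 3 SD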;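 note: peak over basal fluorescence ratio during 140 s after agonist addition; 0% = ACh EC80 plus DMSO and 100% = DMSO alone without agonist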
m5-HT2A agonist = activates the mouse 5-HT2A serotonin receptor; CHO-K1 mHTR2A beta-arrestin complementation, luminescence; percent of 30 µM serotonin response; activation, % at 7.6 µM; 360,000 tested, 0.66% active; AID 624169;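 active = activation above a run cutoff, the mean activation of all tested compounds plus 3 SD, cut at about 14% in these data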;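 note: 0% = plate median of compound wells and 100% = 30 µM serotonin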
Target sequence (P35363 whole entry, looked up): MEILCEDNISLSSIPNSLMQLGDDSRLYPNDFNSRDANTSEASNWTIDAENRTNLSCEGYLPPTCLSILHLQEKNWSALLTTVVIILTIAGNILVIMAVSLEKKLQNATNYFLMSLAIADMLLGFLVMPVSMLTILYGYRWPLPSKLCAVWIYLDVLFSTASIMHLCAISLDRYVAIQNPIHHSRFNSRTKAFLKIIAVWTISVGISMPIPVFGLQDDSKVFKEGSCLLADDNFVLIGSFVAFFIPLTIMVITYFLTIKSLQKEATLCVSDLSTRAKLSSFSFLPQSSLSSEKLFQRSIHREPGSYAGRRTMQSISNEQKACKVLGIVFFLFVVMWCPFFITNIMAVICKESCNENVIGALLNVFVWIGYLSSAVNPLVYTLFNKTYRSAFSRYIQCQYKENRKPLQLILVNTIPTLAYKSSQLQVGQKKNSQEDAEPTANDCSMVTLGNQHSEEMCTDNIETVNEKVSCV
TAAR1 agonist = agonists of human TAAR1; Q96RJ0; CHO RD-HGA16 TAAR1, Fluo-8 calcium fluorescence; vehicle wells 0%, saturating PEA agonist 100%; activation, % at 3 µM; 360,000 tested, 0.99% active;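 active = activation above the mean activation of all test compounds in the run plus 3 SD, cut at about 38% in these data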
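Test system: RD-HGA16 (CHO) cells co-expressing Gα16 and hTAAR1 | Doses: Single dose, 3 µM | Schedule: 17-24 h seeding, 75 min 37 °C dye, 30 min RT | Evaluation: % activation from peak over basal fluorescence ratio, DMSO-to-PEA scaled | Technique: Kinetic Fluo-8 calcium fluorescence | Benchmarks: Low control DMSO, high control PEA (EC100)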
M1 PAM = positive allosteric modulators of human M1 muscarinic receptor. P11229. 360,000 tested, 0.088% active. CHO-K1 hM1, Fluo-8 calcium fluorescence, ACh EC20; 0% = ACh EC20, 100% = maximal ACh. activation, % at 3 µM; in the data active = activation above about 19%, passing the limit was not always enough
Active calls of the source: *; . = not tested or not shown.

SMILES | M1 ag | TAAR1 antagonist | M1 antag | m5-HT2A agonist | TAAR1 agonist | M1 PAM
CC[n+]1c(-c2ccc(C)cc2)csc1Nc1c(C)n(C)n(-c2ccccc2)c1=O | -8 | -28 | 35* | 3 | 1 | -26
CCCCC(=O)Nc1ccc(N2CCN(C(=O)c3ccco3)CC2)cc1 | -3 | -4 | -13 | 7 | 0 | 16
COc1ccc(CCN=C(N)Nc2nc(C)cc(C)n2)cc1 | -8 | 1 | -4 | 0 | 0 | 1
Cc1c(Br)c([N+](=O)[O-])nn1C(C)C(=O)N1CCc2ccccc2C1 (stereo unspecified) | -6 | 4 | 73* | 2 | 40* | -23
O=C(NCCCN1CCOCC1)c1ccc2c(c1)N(Cc1cccc(Cl)c1)C(=O)c1ccccc1S2=O (stereo unspecified) | -4 | -4 | 10 | -1 | 3 | -7
Cc1cc(C)c2cc(C#N)c(NCCNC(=O)c3cccnc3)nc2c1 | . | -24 | . | 6 | -2 | .
COc1cc2nc(C3CCC3)nc(N3CCN(c4ccccc4OC)CC3)c2cc1OC | -9 | 1 | 66* | 3 | 0 | -25
CCOC(=O)C1CCCN(Cc2nc(N)nc(Nc3ccc(Cl)cc3)n2)C1 (stereo unspecified) | 37* | 5 | -33 | 2 | 20 | 3
Cc1ccc(-c2cc(-c3ccccc3)nc(N/N=C/c3cccnc3)n2)cc1 | -1 | 36 | 3 | -1 | 7 | -2
O=C(NC(=S)Nc1cc(Cl)ccc1Cl)c1ccco1 | -1 | -23 | -13 | -2 | 2 | 4
CSc1nc2c(cc1C#N)CCCCC2 | -8 | -20 | 30* | 0 | 2 | -26
c1ccc(-c2c[n+]3c(n2-c2ccccc2)SCC3)cc1 | -9 | 14 | -4 | -5 | 6 | 0
CN(C)c1ncc(CN2CCC(CO)(CCCc3ccccc3)CC2)s1 | 20* | -35 | -11 | 5 | 8 | 3
CCOC(=O)C1CCCN(C(=O)C(C)Oc2ccc(Cl)cc2Cl)C1 (stereo unspecified) | 21* | . | -2 | 1 | . | -7
NC1=NC[C@H](Cc2ccccc2)N1CCCCC1CCCCC1 | -10 | 58* | 5 | -6 | 33 | -6
CN1CCN(C(=O)Nc2cccc(-c3ccccc3)c2)CC1 | -8 | -5 | 31* | 0 | 10 | -16
CCOC(=O)CCc1nc2ccccc2[nH]1 | -5 | -5 | 23 | 0 | 0 | -10
CC(C)c1nc2sc3c(c2c(=O)[nH]1)CC(C)(C)OC3 | -6 | -13 | 1 | 5 | 6 | 4
O=C(NCCS(=O)(=O)N1CCN(c2ccccc2)CC1)C12CC3CC(CC(C3)C1)C2 | 1 | -4 | -6 | -17 | 7 | -1
Cc1ccc2nc(SCC(=O)N3CCC(Cc4ccccc4)CC3)nc(=O)n2c1 | 20* | 12 | -2 | -5 | 6 | -8
CCOc1cc(OCC)cc(C(=O)N2CCC[C@@H]2C(=O)N2CCC[C@H]2C(=O)NCc2ccncc2)c1 | . | -20 | . | 0 | 11 | .
CC(C)CN1C(=O)NC2(CCCc3ccccc32)C1=O (stereo unspecified) | -5 | -2 | -17 | -1 | 0 | 0
O=C(NCCCCCCCN1CCCCCCC1)C(C1CCCCC1)C1CCCCC1 | -9 | -11 | 57* | -2 | 10 | -30
COc1ccc(S(=O)(=O)N(CC(=O)NCc2ccncc2)c2ccc(C)cc2)cc1OC | -7 | -12 | -12 | 4 | 2 | 6
OCCNCc1ccc(OCc2ccc(Cl)cc2Cl)cc1 | -4 | 2 | 0 | -5 | 23 | -1
SMILES | M1 ag | TAAR1 antagonist | M1 antag | m5-HT2A agonist | TAAR1 agonist | M1 PAM
Cc1ccc2c(CC(=O)N3CCN(c4ccccc4)CC3)coc2c1 | -1 | 0 | -17 | -3 | -2 | 11
Cn1c(CCN2CCN(c3ccccn3)CC2)nc2cc(NS(=O)(=O)c3ccc(Cl)cc3)ccc21 | -1 | 46 | 98* | -7 | 13 | -24
O=C(O)CC(Cc1ccc(Cl)cc1)C(=O)NCC12CC3CC(CC(C3)C1)C2 (stereo unspecified) | -6 | -9 | 31* | 7 | 2 | -11
Cc1ccc(N2C(=O)CSC2c2c(F)cccc2Cl)cc1 (stereo unspecified) | -8 | -8 | 99* | -2 | 6 | -26
Cc1c(C)c2ccc(OCC(=O)NCc3ccccn3)cc2oc1=O | -2 | 1 | -4 | 5 | 2 | 0
COc1ccc(C(=O)Nc2cccc(/C=C(\CCC(=O)O)c3nc4ccccc4s3)c2)cc1 | -3 | 52* | 7 | 7 | 13 | -1
CCCCN(C)C(=O)C1CCN(Cc2ccc(OCc3ccccc3)cc2)CC1 | -6 | -13 | 41* | -5 | 4 | -21
O=C(CCCN1CCN(c2ccccc2)CC1)c1ccc(F)cc1 | -5 | -33 | 2 | -7 | 1 | -6
CCOC(=O)c1c(NC(=O)COC(=O)c2nc(Cl)ccc2Cl)sc(C(=O)N(C)C)c1C | 0 | 51* | -13 | -8 | 12 | 5
CC(=O)Nc1cccc(C(=O)OCC(=O)Nc2c(C)nn(-c3ccccc3)c2C)c1 | -1 | 3 | -1 | 5 | 8 | -1
CCn1c(SCc2nc(-c3cccs3)no2)nnc1-c1c[nH]c2ccccc12 | -1 | 50* | 6 | -2 | 18 | -2
CCCCN(C=O)c1c(CC)nc2c(OCc3ccc(Cl)cc3Cl)cccn12 | -7 | 31 | 14 | -2 | 5 | -20
Nc1sc(-c2ccccc2)n[n+]1Cc1cccc2cccnc12 | -3 | -7 | 66* | -2 | 12 | -25
O=C(C1CCCN(S(=O)(=O)c2cccc3nsnc23)C1)N1CC=C(c2ccccc2)CC1 (stereo unspecified) | 1 | 50* | -1 | -6 | 10 | -13
CC(C)Cn1c(N)c(C(=O)COC(=O)COc2cccc(C(F)(F)F)c2)c(=O)n(C)c1=O | 2 | 42 | 32* | 3 | 4 | -14
CCOC(=O)C1(CCc2ccccc2)CCN(Cc2cnc(N(C)C)s2)CC1 | -3 | 14 | 20 | -7 | 13 | -6
C=CCOc1ccc(/C=C2/C(=O)ON=C2C)cc1OC | -3 | 18 | -20 | 3 | 38* | 12
CC(C)Cn1c(N)c(C(=O)COC(=O)CC23CC4CC(CC(C4)C2)C3)c(=O)n(C)c1=O | -1 | 41 | 33* | 5 | 4 | -3
